ChEMBL document CHEMBL1158489, “Synthesis and evaluation of 4-acyl-2-thiazolylhydrazone derivatives for anti-Toxoplasma efficacy in vitro” (J Med Chem, 2009)
Activity calls are given as the source filed them. The rule behind the calls is not given here.

Tests used:
[1] = Therapeutic index, ratio of TD50 for human HFF to IC50 for Toxoplasma gondii 2F tachyzoites; conditions: HFF cells and Toxoplasma gondii 2F tachyzoites, read-out: TI
Toxoplasma gondii [2] = assay: Antiparasitic activity against Toxoplasma gondii 2F tachyzoites infected in HFF assessed as inhibition of tachyzoite host cell invasion at 25 uM treated 20 mins prior to infection measured after 1 hr using DAPI staining by immunofluorescence microscopy relative to control; format: functional; parameters: scale not given: the % may be the effect or the level left
Method in brief: (§1)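 Tachyzoites (strain 2F) preincubated with compound or DMSO (final 25 μM) at room temperature 20 min, then added to HFF monolayers; 1 h at 37 °C, 5% CO2, rinsed and fixed. Red/green sequential staining: attached/extracellular parasites labelled Rb anti-p30 with Alexa Fluor 594 (red), penetrated/intracellular green, host nuclei blue. Penetrated and attached counts compared with DMSO control.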

[3] = Cytotoxicity against human HFF by spectrophotometry; format: cell-based; conditions: HFF cells, read-out: TD50 (the source's name)
Toxoplasma gondii [4] = assay: Antiparasitic activity against Toxoplasma gondii 2F tachyzoites infected in HFF assessed as parasite growth inhibition-related decrease in beta-galactosidase activity treated prior to infection measured after 5 days by spectrophotometry; format: functional, organism-based; conditions: 120 h
Toxoplasma gondii [5] = assay: Antiparasitic activity against Toxoplasma gondii 2F tachyzoites infected in HFF assessed as inhibition of intracellular parasite replication at 25 uM treated 2 hrs postinfection measured after 26 hrs using DAPI staining by fluorescence microscopy relative to control; format: functional, organism-based
Method in brief: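 HFF monolayers inoculated with tachyzoites, 2 h incubation, then compound (final 25 μM) or DMSO control added to medium. Replication ran 26 h; monolayers fixed, permeabilized, immunolabelled with Rb anti-p30 (SAG1) and goat anti-rabbit Alexa Fluor 594 (red), imaged by fluorescence.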

Toxoplasma gondii [6] = assay: Antiparasitic activity against Toxoplasma gondii 2F tachyzoites infected in HFF assessed as decrease in parasite penetration and attachment to host cell at 25 uM treated 20 mins prior to infection measured after 1 hr using DAPI staining by immunofluorescence microscopy relative to control; format: functional; parameters: scale not given: the % may be the effect or the level left; method in brief: as §1

Row | SMILES | selectivity ratio [1] | Activity (Toxoplasma gondii [2]) [%] | CC50 [3] [µM] | IC50 (Toxoplasma gondii [4]) [µM] | IC90 (Toxoplasma gondii [4]) [µM] | Activity (Toxoplasma gondii [5]) | Activity (Toxoplasma gondii [6]) [%]
1 | CC1CC/C(=N/Nc2nc(C(=O)O)cs2)C1 (centres undefined) | 2 | 47 | 82 | 38 | 70 | – | –
2 | CCOC(=O)c1csc(N/N=C(\C)c2ccc3ccccc3c2)n1 | 3 | 45 | 127 | 43 | 88 | – | –
3 | O=C(O)c1csc(NN=C2CCCCCC2)n1 | 3 | – | ≥ 320 | 179 | 3870 | – | –
4 | O=C(O)c1csc(NN=C2CCCCC2)n1 | – | 45 | ≥ 320 | ≥ 320 | – | – | –
5 | CC1CCC/C1=N/Nc1nc(C(=O)O)cs1 (centres undefined) | – | – | ≥ 320 | ≥ 320 | – | – | –
6 | CCOC(=O)c1csc(NN=C2CCCCC2)n1 | 4 | 45 | ≥ 320 | 160 | 638 | – | –
7 | CCOC(=O)c1csc(NN=C2CCCCCC2)n1 | 7 | – | ≥ 320 | 77 | 226 | – | –
8 | CCOC(=O)c1csc(N/N=C2/CCCC(C)C2)n1 (centres undefined) | 6 | 48 | 84 | 15 | 46 | – | –
9 | CCOC(=O)c1csc(N/N=C/c2ccncc2)n1 | – | 49 | ≥ 320 | ≥ 320 | – | – | –
10 | CCOC(=O)c1csc(N/N=C(\C)c2ccco2)n1 | 5 | – | 241 | 49 | 161 | – | –
11 | CCOC(=O)c1csc(N/N=C(\C)c2cccnc2)n1 | 17 | – | ≥ 320 | 34 | 86 | – | –
12 | CCOC(=O)c1csc(N/N=C/c2c[nH]c3ccccc23)n1 | 2 | – | ≥ 320 | 280 | 2240 | – | –
13 | CCOC(=O)c1csc(N/N=C2/CCCC2C)n1 (centres undefined) | 4 | – | ≥ 320 | 130 | 248 | – | –
14 | CCOC(=O)c1csc(N/N=C2/CCC(C)C2)n1 (centres undefined) | 10 | 48 | ≥ 320 | 59 | 190 | – | –
15 | CCOC(=O)c1csc(N/N=C(\C)c2ccncc2)n1 | 9 | – | ≥ 320 | 64 | 188 | – | –
16 | CCOC(=O)c1csc(N/N=C/c2cccs2)n1 | – | – | ≥ 320 | ≥ 320 | – | – | –

Row | SMILES | selectivity ratio [1] | Activity (Toxoplasma gondii [2]) [%] | CC50 [3] [µM] | IC50 (Toxoplasma gondii [4]) [µM] | IC90 (Toxoplasma gondii [4]) [µM] | Activity (Toxoplasma gondii [5]) | Activity (Toxoplasma gondii [6]) [%]
17 | CCOC(=O)c1csc(N/N=C(\C)c2cccs2)n1 | 15 | – | ≥ 320 | 37 | 136 | – | –
18 | CCOC(=O)c1csc(N/N=C(\C)c2ccccn2)n1 | 2 | 147 | 6 | 3 | 7 | Active | –
19 | COc1cc(Cc2cnc(N)nc2N)cc(OC)c1OC [TRIMETHOPRIM] | 41 | – | ≥ 320 | 14 | – | – | –
20 | O=C(O)c1csc(NN=C2CCCC2)n1 | – | – | ≥ 320 | ≥ 320 | – | – | 47
21 | CCOC(=O)c1csc(N/N=C2/CCCCC2C)n1 (centres undefined) | 3 | – | ≥ 320 | 185 | 508 | – | –
22 | CCOC(=O)c1csc(N/N=C/c2ccco2)n1 | – | – | ≥ 320 | ≥ 320 | – | – | –
23 | CCOC(=O)c1csc(N/N=C/c2cccnc2)n1 | 4 | – | ≥ 320 | 162 | 398 | – | –
24 | CCOC(=O)c1csc(N/N=C(\C)c2cc3ccccc3oc2=O)n1 | 27 | – | ≥ 320 | 21 | 55 | – | –
25 | CC1CCCC/C1=N/Nc1nc(C(=O)O)cs1 (centres undefined) | 4 | – | ≥ 320 | 128 | 310 | – | –
26 | CC1CCC(=NNc2nc(C(=O)O)cs2)CC1 (centres undefined) | – | – | ≥ 320 | ≥ 320 | – | – | –
27 | CCOC(=O)c1csc(N/N=C/c2cccc3ccccc23)n1 | 11 | 35 | ≥ 320 | 52 | 182 | – | 47
28 | CC1CCC/C(=N/Nc2nc(C(=O)O)cs2)C1 (centres undefined) | – | – | ≥ 320 | ≥ 320 | – | – | –
29 | CCOC(=O)c1csc(NN=C2CCC(C)CC2)n1 (centres undefined) | 9 | – | ≥ 320 | 60 | 151 | – | –
30 | CCOC(=O)c1csc(N/N=C/c2ccc3c(c2)OCO3)n1 | 1 | – | ≥ 320 | 479 | 2590 | – | –
31 | CCOC(=O)c1csc(NN=C2CCCC2)n1 | 6 | – | ≥ 320 | 92 | 239 | – | –
